Source: paper PMC11387822 (Scientific Reports, 2024)
“Also recorded” adds a separate entry of the source.

Key:
BuChE = BuChE (Homo sapiens, UniProt P06276); test: In vitro BuChE inhibitory activity; assay type: biochemical; conditions: for BuChE IC50: mean ± SD (n = 3)
AChE [1] = biological target: T1, AChE (Homo sapiens, UniProt P22303); test: In vitro AChE inhibitory activity; assay type: biochemical; conditions: for AChE IC50: mean ± SD (n = 3)
BACE1 = BACE1 (Homo sapiens, UniProt P56817); test: BACE1 inhibitory activity, FRET-based assay kit; assay type: biochemical
Chain of BACE1 (P56817 46-501): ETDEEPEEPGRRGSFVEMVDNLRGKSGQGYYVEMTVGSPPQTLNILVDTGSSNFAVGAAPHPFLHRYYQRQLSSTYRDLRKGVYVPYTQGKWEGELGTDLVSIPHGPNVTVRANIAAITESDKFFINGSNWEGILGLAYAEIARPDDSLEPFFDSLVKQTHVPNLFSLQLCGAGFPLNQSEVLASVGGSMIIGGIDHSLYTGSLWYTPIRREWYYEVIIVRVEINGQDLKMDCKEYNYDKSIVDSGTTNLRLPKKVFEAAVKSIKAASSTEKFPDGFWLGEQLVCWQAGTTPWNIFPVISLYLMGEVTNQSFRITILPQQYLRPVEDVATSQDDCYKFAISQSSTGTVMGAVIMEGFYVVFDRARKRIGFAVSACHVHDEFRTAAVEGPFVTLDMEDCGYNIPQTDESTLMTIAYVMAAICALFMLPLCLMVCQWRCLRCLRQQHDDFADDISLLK

[2] = Metal chelating activity by UV-visible spectrometry, mole ratio method; assay type: physicochemical; conditions: UV 200-600 nm, methanol, 5d 20 μM, Fe3+ 0-50 μM, 30 min room temperature
Outline: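 Test compound (20 μM in absolute methanol) was titrated with FeCl3 (0–50 μM Fe3+) and incubated 30 min at room temperature. UV absorption from 200 to 600 nm was recorded with and without Fe3+ in a 1 cm quartz cuvette. Complex stoichiometry was taken from the mole ratio method.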

AChE [3] = biological target: T1, AChE; test: Kinetic characterization of AChE inhibition; assay type: biochemical

Chain of BuChE (P06276 29-602): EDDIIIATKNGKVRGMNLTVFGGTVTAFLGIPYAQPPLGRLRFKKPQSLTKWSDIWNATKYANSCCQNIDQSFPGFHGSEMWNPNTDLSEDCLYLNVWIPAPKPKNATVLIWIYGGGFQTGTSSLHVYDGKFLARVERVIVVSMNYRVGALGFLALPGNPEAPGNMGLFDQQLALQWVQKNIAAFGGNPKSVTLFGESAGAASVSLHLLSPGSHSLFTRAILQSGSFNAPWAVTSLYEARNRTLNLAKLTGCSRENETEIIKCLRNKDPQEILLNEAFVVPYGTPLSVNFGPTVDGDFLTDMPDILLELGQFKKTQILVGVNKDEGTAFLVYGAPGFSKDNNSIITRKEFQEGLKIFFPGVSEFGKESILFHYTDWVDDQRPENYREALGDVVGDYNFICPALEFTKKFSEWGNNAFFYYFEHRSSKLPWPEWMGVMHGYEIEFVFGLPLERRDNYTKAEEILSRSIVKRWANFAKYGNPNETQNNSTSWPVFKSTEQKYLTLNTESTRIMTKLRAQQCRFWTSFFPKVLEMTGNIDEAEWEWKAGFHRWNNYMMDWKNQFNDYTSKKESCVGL
T1 sequence (P22303 32-614): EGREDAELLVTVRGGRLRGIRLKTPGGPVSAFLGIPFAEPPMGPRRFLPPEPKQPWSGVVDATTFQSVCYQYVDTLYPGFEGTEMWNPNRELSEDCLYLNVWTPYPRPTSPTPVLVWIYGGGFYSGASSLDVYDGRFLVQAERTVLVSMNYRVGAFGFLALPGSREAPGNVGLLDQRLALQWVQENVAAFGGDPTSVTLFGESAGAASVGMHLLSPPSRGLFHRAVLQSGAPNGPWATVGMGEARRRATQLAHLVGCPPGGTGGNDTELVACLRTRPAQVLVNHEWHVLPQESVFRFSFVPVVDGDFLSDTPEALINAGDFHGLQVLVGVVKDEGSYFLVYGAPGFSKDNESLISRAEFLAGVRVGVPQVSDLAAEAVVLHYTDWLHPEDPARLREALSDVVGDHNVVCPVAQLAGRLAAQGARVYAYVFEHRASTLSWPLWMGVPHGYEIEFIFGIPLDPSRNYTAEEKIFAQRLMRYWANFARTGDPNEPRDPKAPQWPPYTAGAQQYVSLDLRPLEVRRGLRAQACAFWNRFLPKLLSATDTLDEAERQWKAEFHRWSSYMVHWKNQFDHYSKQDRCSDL

In the case of `Cn1cc(-c2cc(C(=O)NN=Cc3ccccc3)no2)c2ccccc21` [Compound 5a, N'-Benzylidene-5-(1-methyl-1H-indol-3-yl)isoxazole-3-carbohydrazide], the “BuChE IC50” value (BuChE) is reported as “no inhibitory potencies” and the “AChE IC50” value (AChE [1]) is reported as “no inhibitory potencies”.

`Cn1cc(-c2cc(C(=O)NN=Cc3ccccc3O)no2)c2ccccc21` [Compound 5b, N'-(2-Hydroxybenzylidene)-5-(1-methyl-1H-indol-3-yl)isoxazole-3-carbohydrazide] gave an IC50 (BuChE) of 92.8 ± 2.29 µM and an IC50 (BACE1) of 2.79 ± 0.52 µM.

For `COc1cccc(C=NNC(=O)c2cc(-c3cn(C)c4ccccc34)on2)c1` [Compound 5d, N'-(3-Methoxybenzylidene)-5-(1-methyl-1H-indol-3-yl)isoxazole-3-carbohydrazide], the “BuChE IC50” value (BuChE) was “no notable inhibition; also recorded: no potency”, the IC50 (AChE [1]) was 29.5 ± 0.31 µM and the IC50 (BACE1) was 2.85 ± 0.09 µM. For the same molecule, the “metal chelating ability against Fe3+” value [2] was “had biometal chelation ability”, the Ki (AChE [3]) was 19.3 µM and the “inhibition pattern on AChE” value (AChE [3]; Lineweaver-Burk: Km increased, Vmax unchanged) was “competitive”.

In the case of `COc1cccc(C=NNC(=O)c2cc(-c3cn(C)c4ccccc34)on2)c1O` [Compound 5g, N'-(2-Hydroxy-3-methoxybenzylidene)-5-(1-methyl-1H-indol-3-yl)isoxazole-3-carbohydrazide], the IC50 (AChE [1]) is reported as 63.8 ± 4.04 µM.

With `Cn1cc(-c2cc(C(=O)NN=Cc3ccccc3F)no2)c2ccccc21` [Compound 5h, N'-(2-Fluorobenzylidene)-5-(1-methyl-1H-indol-3-yl)isoxazole-3-carbohydrazide] the “AChE IC50” value (AChE [1]) was “no potency”.

For `Cn1cc(-c2cc(C(=O)NN=Cc3ccccc3Cl)no2)c2ccccc21` [Compound 5i, N'-(2-Chlorobenzylidene)-5-(1-methyl-1H-indol-3-yl)isoxazole-3-carbohydrazide], the “AChE IC50” value (AChE [1]) was “no potency”.

For `Cn1cc(-c2cc(C(=O)NN=Cc3cccc(Br)c3)no2)c2ccccc21` [Compound 5j, N'-(3-Bromobenzylidene)-5-(1-methyl-1H-indol-3-yl)isoxazole-3-carbohydrazide], the “AChE IC50” value (AChE [1]) was “no potency” and the IC50 (BACE1) was 1.99 ± 0.15 µM.

With `Cn1cc(-c2cc(C(=O)NN=Cc3cccc([N+](=O)[O-])c3)no2)c2ccccc21` [Compound 5k, N'-(3-Nitrobenzylidene)-5-(1-methyl-1H-indol-3-yl)isoxazole-3-carbohydrazide] the IC50 (BuChE) was 71.3 ± 0.76 µM.
